Data: PMC4910733 (Oncoimmunology, 2015)

Experiments:
[1] = system: NK cell killing of HL cell lines (L428, L540, KMH2); assay type: cell-based, human; settings: L428 and L540 treated 24 h at 10 μM, E:T 10:1
In short: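 NK cells purified to >96%, stimulated with 0.5 µg/mL PHA plus 10 ng/mL rIL-2, then cultured 15 d in RPMI1640 with 10% FCS and rIL-2; n = 6. Target HL cells were pre-exposed 24 h to medium, DMSO or test compound (10 µM). 4-h 51Cr release at E:T 10:1. Some effectors received anti-NKG2D mAb (5 µg/mL) or isotype control. Specific lysis = (experimental − spontaneous)/(maximum − spontaneous).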

[2] = system: HL cell lines, isolated MSC; assay: Toxicity by mitochondrial potential; assay type: cell-based, human; settings: for toxic effect (mitochondrial potential, JC-1): HL cell lines or isolated MSC, 2.5 up to 10 μM, 48, 72 and 96 h (not shown)
[3] = target: T1, Recombinant human ADAM10 (Homo sapiens, UniProt O14672); assay: In vitro enzymatic inhibition assay; assay type: biochemical; settings: read-out: ADAM10 IC50; average of three determinations, SD <10%
T1 sequence (O14672 214-748): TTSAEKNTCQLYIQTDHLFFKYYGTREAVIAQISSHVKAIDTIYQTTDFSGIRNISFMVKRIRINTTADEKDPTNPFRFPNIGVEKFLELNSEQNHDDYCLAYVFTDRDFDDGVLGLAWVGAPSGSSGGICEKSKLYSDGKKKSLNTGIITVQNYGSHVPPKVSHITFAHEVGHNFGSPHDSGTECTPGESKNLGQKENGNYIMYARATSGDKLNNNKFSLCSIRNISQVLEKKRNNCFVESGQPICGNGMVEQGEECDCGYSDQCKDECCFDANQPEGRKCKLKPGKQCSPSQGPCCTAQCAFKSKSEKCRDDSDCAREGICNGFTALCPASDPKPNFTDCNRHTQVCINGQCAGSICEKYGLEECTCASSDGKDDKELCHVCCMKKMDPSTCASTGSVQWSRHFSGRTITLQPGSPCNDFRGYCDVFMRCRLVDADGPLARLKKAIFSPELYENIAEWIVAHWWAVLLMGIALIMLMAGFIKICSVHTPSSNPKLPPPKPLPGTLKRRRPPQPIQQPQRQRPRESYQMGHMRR

[4] = target: Recombinant human MMP-14 catalytic domain (Homo sapiens, UniProt P50281); assay: MMP inhibition assay; assay type: biochemical; settings: read-out: MMP14 IC50; average of three determinations, SD <10%
In short: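 Recombinant human MMP-14 catalytic domain (1.0 nM final) was preincubated 3 h at 25°C with test compound in 50 mM Tris pH 7.5, 150 mM NaCl, 10 mM CaCl2, 0.05% Brij-35, 1% DMSO. Substrate Mca-Lys-Pro-Leu-Gly-Leu-Dap(Dnp)-Ala-Arg-NH2 at 2 µM final. Fluorescence (ex 325/em 400 nm) read every 15 s for 20 min, in duplicate. IC50 from vi/vo = 1/(1+[I]/IC50).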

[5] = target: MMP-9 (Homo sapiens, UniProt P14780); assay: MMP inhibition assay; assay type: biochemical; settings: read-out: MMP9 IC50; average of three determinations, SD <10%
In short: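 APMA-activated MMP-9 (1 mM, 1 h, 37°C), 1.3 nM final, was preincubated with test compound 3 h at 25°C in 50 mM Tris pH 7.5, 150 mM NaCl, 10 mM CaCl2, 0.05% Brij-35, 1% DMSO. Fluorogenic substrate Mca-Lys-Pro-Leu-Gly-Leu-Dap(Dnp)-Ala-Arg-NH2 at 2 µM final. Cleavage monitored (ex 325/em 400 nm) every 15 s for 20 min, in duplicate. IC50 via vi/vo = 1/(1+[I]/IC50).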

[6] = target: T2, MMP-2 (Homo sapiens, UniProt P08253); assay: MMP inhibition assay; assay type: biochemical; settings: read-out: MMP2 IC50; average of three determinations, SD <10%
T2 sequence (P08253 110-660): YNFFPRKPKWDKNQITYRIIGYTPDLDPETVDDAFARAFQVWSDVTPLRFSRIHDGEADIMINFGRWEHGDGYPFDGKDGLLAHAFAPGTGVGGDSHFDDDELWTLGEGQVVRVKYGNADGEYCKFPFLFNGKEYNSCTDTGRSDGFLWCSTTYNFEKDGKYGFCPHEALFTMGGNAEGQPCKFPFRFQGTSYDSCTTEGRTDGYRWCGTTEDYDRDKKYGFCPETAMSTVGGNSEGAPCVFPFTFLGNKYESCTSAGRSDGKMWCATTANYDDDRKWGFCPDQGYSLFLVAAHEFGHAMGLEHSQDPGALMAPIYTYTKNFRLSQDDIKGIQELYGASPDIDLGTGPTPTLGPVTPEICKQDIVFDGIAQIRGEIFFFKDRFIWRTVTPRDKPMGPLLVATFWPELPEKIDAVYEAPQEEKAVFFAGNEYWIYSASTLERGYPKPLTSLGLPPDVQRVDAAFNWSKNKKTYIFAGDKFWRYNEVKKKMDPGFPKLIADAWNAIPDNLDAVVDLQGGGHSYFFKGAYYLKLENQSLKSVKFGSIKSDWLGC
In short: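 Pro-MMP-2 was activated with APMA 2 mM, 1 h, 37°C. Enzyme (0.56 nM final) and test compound were incubated 3 h at 25°C in 50 mM Tris pH 7.5, 150 mM NaCl, 10 mM CaCl2, 0.05% Brij-35, 1% DMSO. Mca-Lys-Pro-Leu-Gly-Leu-Dap(Dnp)-Ala-Arg-NH2 at 2 µM final. Fluorescence (ex 325/em 400 nm) recorded every 15 s for 20 min, in duplicate. IC50 from vi/vo = 1/(1+[I]/IC50).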

Chain of MMP-9 (P14780 107-707 limits assumed): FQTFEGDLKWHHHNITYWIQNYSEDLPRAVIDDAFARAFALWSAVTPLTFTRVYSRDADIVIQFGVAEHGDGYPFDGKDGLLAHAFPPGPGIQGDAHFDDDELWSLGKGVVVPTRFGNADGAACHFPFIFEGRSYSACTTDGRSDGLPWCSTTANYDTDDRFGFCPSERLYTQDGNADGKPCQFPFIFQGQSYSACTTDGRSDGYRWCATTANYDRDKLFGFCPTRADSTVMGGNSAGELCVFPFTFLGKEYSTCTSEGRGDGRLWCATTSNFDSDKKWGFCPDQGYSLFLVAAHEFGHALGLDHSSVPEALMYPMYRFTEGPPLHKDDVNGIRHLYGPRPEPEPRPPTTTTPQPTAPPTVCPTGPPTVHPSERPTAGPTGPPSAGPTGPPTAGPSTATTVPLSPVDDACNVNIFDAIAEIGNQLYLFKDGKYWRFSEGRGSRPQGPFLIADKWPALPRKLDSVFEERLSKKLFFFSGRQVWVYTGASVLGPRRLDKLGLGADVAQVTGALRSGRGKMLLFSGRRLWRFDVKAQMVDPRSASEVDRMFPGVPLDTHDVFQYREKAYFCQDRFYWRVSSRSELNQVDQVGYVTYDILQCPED

Structure (SMILES)	increase of NK cell killing [1]	toxic effect (mitochondrial potential, JC-1) [2]	IC50 [3] [nM]	IC50 [4] [nM]	IC50 [5] [nM]	IC50 [6] [nM]	toxicity (JC1 staining) ([2]; HL cell lines, 100 μM as pervanadate, 40 min at 37°C (not shown))
CNC(=O)[C@@H](NC(=O)[C@H](CCCc1ccccc1)[C@H](C)N(O)C=O)C(C)(C)C [GI254023X]	2–3 fold	did not exert any toxic effect					
NC(=O)NCCC[C@@H](NS(=O)(=O)c1ccc(OCc2cc(Br)cc(Br)c2)cc1)C(=O)NO [JG26]	2–3 fold	did not exert any toxic effect	150	19500	1630	240	
[Na+].[Na+].[Na+].[O]=[V]([O-])([O-])[O-] [Na3VO4, sodium orthovanadate]							not toxic
